Among the data in ChEMBL document CHEMBL4414550, “Binding of Monovalent and Bivalent Ligands by Transthyretin Causes Different Short- and Long-Distance Conformational Changes” (J Med Chem, 2019) are Activity values, retold here.

The source made the active and inactive calls. No cut-off for these calls is given here.

The target of assay [1] is Transthyretin (Homo sapiens) (UniProt P02766). The assay can be described thus: Binding affinity to His6-tagged wild-type TTR (unknown origin) expressed in Escherichia coli BL21 star (DE3) assessed as assignment of protein resonance by TROSY [1H-13C-15N] HNCA spectroscopy. In short, it runs like this:
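3D HNCA spectra of TTR acquired in the presence of ligand to confirm the backbone resonance assignment. The assignment was made de novo from TROSY multidimensional experiments at 310 K, pH 7.0 and 7.4.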

Assay [2] has the same target. The assay is described as follows: Binding affinity to His6-tagged wild-type TTR (unknown origin) expressed in Escherichia coli BL21 star (DE3) at 0.5:1 ratio of test compound to protein by 2D TROSY [1H-15N] spectroscopy. In short, it runs like this: (§1)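 50 μM TTR in 600 μL titrated with ligand from 10 mM stocks in DMSO-d6 (up to 6 μL; at most 1% v/v DMSO-d6). 2D [1H,15N] TROSY spectra recorded at ligand/protein ratios 0, 0.5, 1.0, 1.5 and 2.0 for the monovalent ligand and 0, 0.5 and 1.0 for the bivalent ligand. Per-residue amide shifts were expressed as a combined chemical shift change in ppm.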

Assay [3] has the same target. The assay can be described thus: Binding affinity to His6-tagged wild-type TTR (unknown origin) expressed in Escherichia coli BL21 star (DE3) at 1:1 ratio of test compound to protein by 2D TROSY [1H-15N] spectroscopy. In short, it runs like this: as §1
Assay [4] shares this target. The assay can be described thus: Binding affinity to wild-type TTR (unknown origin) assessed as induction of chemical shift at E72 residue at 0.6:1 to 1:1 ratio of compound to protein by 2D TROSY [1H-15N] spectroscopy. In short, it runs like this: as §1
The target is the same in assay [5]. The assay can be described thus: Binding affinity to wild-type TTR (unknown origin) assessed as induction of chemical shift at L17 residue at 0.6:1 to 1:1 ratio of compound to protein by 2D TROSY [1H-15N] spectroscopy. In short, it runs like this:
as §1

Assay [6] has the same target. The assay can be described thus: Binding affinity to wild-type TTR (unknown origin) assessed as induction of chemical shift at A19 residue at 0.6:1 to 1:1 ratio of compound to protein by 2D TROSY [1H-15N] spectroscopy. The procedure, abridged:
as §1

Assay [7] has the same target. The assay can be described thus: Binding affinity to wild-type TTR (unknown origin) assessed as induction of chemical shift at R21 residue at 0.6:1 to 1:1 ratio of compound to protein by 2D TROSY [1H-15N] spectroscopy. In short, it runs like this:
as §1

For assay [8] the target is unchanged. The assay can be described thus: Binding affinity to wild-type TTR (unknown origin) assessed as induction of chemical shift at G22 residue at 0.6:1 to 1:1 ratio of compound to protein by 2D TROSY [1H-15N] spectroscopy. In short, it runs like this:
as §1

For assay [9] the target is unchanged. The assay is described as follows: Binding affinity to wild-type TTR (unknown origin) assessed as induction of chemical shift at L58 residue at 0.6:1 to 1:1 ratio of compound to protein by 2D TROSY [1H-15N] spectroscopy. In short, it runs like this:
as §1

Assay [10] has the same target. The assay is described as follows: Binding affinity to wild-type TTR (unknown origin) assessed as induction of chemical shift at H88 residue at 0.6:1 to 1:1 ratio of compound to protein by 2D TROSY [1H-15N] spectroscopy. In short, it runs like this:
as §1

Assay [11] has the same target. The assay can be described thus: Binding affinity to wild-type TTR (unknown origin) assessed as induction of chemical shift at E92 residue at 0.6:1 to 1:1 ratio of compound to protein by 2D TROSY [1H-15N] spectroscopy. In short, it runs like this: as §1
Assay [12] shares this target. The assay can be described thus: Binding affinity to wild-type TTR (unknown origin) assessed as induction of chemical shift at T96 residue at 0.6:1 to 2:1 ratio of compound to protein by 2D TROSY [1H-15N] spectroscopy. Conditions: in the assay text read “0.6:1 to 1:1 ratio” for “0.6:1 to 2:1 ratio”. In short, it runs like this:
as §1

For assay [13] the target is unchanged. The assay can be described thus: Binding affinity to wild-type TTR (unknown origin) assessed as induction of chemical shift at A108 residue at 0.6:1 to 1:1 ratio of compound to protein by 2D TROSY [1H-15N] spectroscopy. In short, it runs like this:
as §1

Assay [14] shares this target. The assay is described as follows: Binding affinity to wild-type TTR (unknown origin) assessed as induction of chemical shift at A109 residue at 0.6:1 to 1:1 ratio of compound to protein by 2D TROSY [1H-15N] spectroscopy. The procedure, abridged:
as §1

Assay [15] shares this target. The assay is described as follows: Binding affinity to wild-type TTR (unknown origin) assessed as induction of chemical shift at L110 residue at 0.6:1 to 1:1 ratio of compound to protein by 2D TROSY [1H-15N] spectroscopy. In short, it runs like this:
as §1

Assay [16] has the same target. The assay is described as follows: Binding affinity to wild-type TTR (unknown origin) assessed as induction of chemical shift at Y114 residue at 0.6:1 to 1:1 ratio of compound to protein by 2D TROSY [1H-15N] spectroscopy. The procedure, abridged:
as §1

Assay [17] has the same target. The assay is described as follows: Binding affinity to wild-type TTR (unknown origin) assessed as induction of chemical shift at S117 residue at 0.6:1 to 1:1 ratio of compound to protein by 2D TROSY [1H-15N] spectroscopy. The procedure, abridged:
as §1

For assay [18] the target is unchanged. The assay can be described thus: Binding affinity to wild-type TTR (unknown origin) assessed as induction of chemical shift at T118 residue at 0.6:1 to 1:1 ratio of compound to protein by 2D TROSY [1H-15N] spectroscopy. The procedure, abridged: as §1
The target is the same in assay [19]. The assay can be described thus: Binding affinity to wild-type TTR (unknown origin) assessed as increase in bound resonance at L55 residue at 0.5:1 to 1:1 ratio of compound to protein by 2D TROSY [1H-15N] spectroscopy. In short, it runs like this:
as §1

The target is the same in assay [20]. The assay is described as follows: Binding affinity to wild-type TTR (unknown origin) assessed as induction of chemical shift at H90 residue at 1:1 ratio of compound to protein by 2D TROSY [1H-15N] spectroscopy. In short, it runs like this:
as §1

The target is the same in assay [21]. The assay can be described thus: Binding affinity to wild-type TTR (unknown origin) assessed as induction of chemical shift perturbation at A120 residue at 1:1 ratio of compound to protein by 2D TROSY [1H-15N] spectroscopy. The procedure, abridged: as §1
For assay [22] the target is unchanged. The assay can be described thus: Binding affinity to wild-type TTR (unknown origin) assessed as chemical shift perturbation at protein dimer-dimer interface at 1:1 ratio of compound to protein by 2D TROSY [1H-15N] spectroscopy. In short, it runs like this: as §1
For assay [23] the target is unchanged. The assay can be described thus: Binding affinity to wild-type TTR (unknown origin) assessed as chemical shift perturbation at DE loops at 1:1 ratio of compound to protein by 2D TROSY [1H-15N] spectroscopy. In short, it runs like this:
as §1

For assay [24] the target is unchanged. The assay is described as follows: Binding affinity to wild-type TTR (unknown origin) assessed as chemical shift perturbation at H1 helix at 1:1 ratio of compound to protein by 2D TROSY [1H-15N] spectroscopy. In short, it runs like this:
as §1

For assay [25] the target is unchanged. The assay is described as follows: Binding affinity to wild-type TTR (unknown origin) assessed as chemical shift perturbation at EH1 loops at 1:1 ratio of compound to protein by 2D TROSY [1H-15N] spectroscopy. In short, it runs like this: as §1
The target is the same in assay [26]. The assay is described as follows: Binding affinity to wild-type TTR (unknown origin) assessed as chemical shift perturbation at CD loops at 1:1 ratio of compound to protein by 2D TROSY [1H-15N] spectroscopy. The procedure, abridged:
as §1

For assay [27] the target is unchanged. The assay is described as follows: Binding affinity to wild-type TTR (unknown origin) assessed as induction of chemical shift perturbation at V93 residue at 1:1 ratio of compound to protein by 2D TROSY [1H-15N] spectroscopy. The procedure, abridged: as §1
Assay [28] has the same target. The assay is described as follows: Binding affinity to wild-type TTR (unknown origin) assessed as chemical shift perturbation at K9 residue at 1:1 ratio of compound to protein by 2D TROSY [1H-15N] spectroscopy. In short, it runs like this:
as §1

Assay [29] has the same target. The assay can be described thus: Binding affinity to wild-type TTR (unknown origin) assessed as formation of hydrogen bond between A25 and T49 at 1:1 ratio of compound to protein by 2D TROSY [1H-15N] spectroscopy.

Consider `O=C(O)c1ccccc1Nc1cc(Cl)c(OCCCCCCCOc2c(Cl)cc(Nc3ccccc3C(=O)O)cc2Cl)c(Cl)c1`, for which the outcome in assay [1], in assay [2], in assay [3], in assay [4], in assay [19] and in assay [20] was Active. In addition, the result in assay [21], in [22], in [23], in assay [24], in assay [25] and in [26] was Active. Further, the result in [27], in assay [28] and in [29] was Active. Besides, the outcome in assay [5], in assay [6], in [7], in [8], in assay [9] and in assay [10] was inactive. The outcome in assay [11], in [12], in assay [13], in [14], in assay [15] and in assay [16] was inactive. For the same molecule, the result in assay [17] and in assay [18] was inactive.
Consider `O=C(O)c1ccc2nc(-c3cc(Cl)cc(Cl)c3)oc2c1`, for which the result in [1], in assay [2], in assay [19], in [20] and in [21] was Active.
